Measured values from ChEMBL document CHEMBL5252546, “Salutaxel, a Conjugate of Docetaxel and a Muramyl Dipeptide (MDP) Analogue, Acts as Multifunctional Prodrug That Inhibits Tumor Growth and Metastasis” (J Med Chem, 2018).
Active and inactive are the calls of the source. The calls are words filed in the database; no cut-off is given here.

Tests used:
4T1 [1] = assay: Antitumor activity against mouse 4T1 cells implanted in BALB/c mouse assessed as decrease in spleen MMP2 expression level at 5.7 mg/kg,iv administrated once per week for 4 weeks in presence of MDA-205 by western blot assay; type: functional, organism-based
How it was run: (§1)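 4T1 cells injected into mammary fat pads of BALB/c mice. Saline vehicle or test article given iv once weekly for 4 weeks. Spleen, lung and tumor lysates immunoblotted for MMP2/MMP9 with β-actin as loading control. Bands averaged over five mice per group, representative of two independent experiments.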

[2] = Toxicity in BALB/c mouse xenografted with human NCI-H1975 cells assessed as body weight loss at 5.7 mg/kg,iv administrated once per week for 3 weeks; type: organism-based; conditions: in vivo, 504 h
How it was run: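 Nude BALB/c nu/nu mice received subcutaneous human tumour cells into the right flank. Dosing started at mean tumour volume of 100–120 mm3, iv once weekly for 3 weeks; the taxane arm was an equimolar control. Body weight and overt side effects were monitored. Mean ± SEM, n = 8.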

[3] = Tmax in mouse plasma implanted with mouse 4T1 cells at 5.7 mg/kg,iv measured upto 72 hrs; type: ADME, organism-based
4T1 [4] = assay: Antitumor activity against mouse 4T1 cells implanted in BALB/c mouse assessed as decrease in serum TIMP-1 level at 5.7 mg/kg,iv administrated once per week for 4 weeks by ELISA; type: functional, organism-based
4T1 [5] = assay: Antitumor activity against mouse 4T1 cells xenografted with BALB/c mouse assessed as reduction lung metastatic nodules at 5.7 mg/kg,iv in presence of compound 5b administrated once per week for 4 weeks; type: functional, organism-based
How it was run: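 4T1 cells injected into mammary fat pads of BALB/c mice. Dosing iv once per week for 4 weeks, saline vehicle; single-agent arms were given alone or with the peptide component (5b or 6). Endpoints were body weight, tumour volume, tumour weight, lung metastatic nodule count and lung metastasis score. Mean ± SEM, n = 10; ANOVA and Student's t test.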

4T1 [6] = assay: Antitumor activity against mouse 4T1 cells implanted in BALB/c mouse assessed as decrease in tumor MMP2 expression level at 5.7 mg/kg,iv administrated once per week for 4 weeks in presence of MDA-205 by western blot assay; type: functional, organism-based; how it was run: as §1
4T1 [7] = assay: Antitumor activity against mouse 4T1 cells implanted in BALB/c mouse assessed as decrease in lung injury at 5.7 mg/kg,iv administrated once per week for 4 weeks in presence of compound 5b by H and E staining based assay; type: functional, organism-based
How it was run: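 BALB/c mice bearing orthotopic mammary fat pad 4T1 tumors, dosed iv weekly for 4 weeks with saline vehicle as control. Lung sections stained with hematoxylin and eosin and examined by light microscopy at 40× for metastasis, inflammatory infiltration and alveolar wall thickening.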

[8] = Drug concentration in plasma of rat at 2.28 mg/kg,iv measured upto 24 hrs; type: ADME, organism-based; conditions: in vivo
How it was run: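 Taxane given as a single intravenous dose: 2.28 mg/kg to rats by injection and 1.14 mg/kg to Beagle dogs by infusion. Plasma concentrations were then measured.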

4T1 [9] = assay: Antitumor activity against mouse 4T1 cells implanted in BALB/c mouse assessed as decrease in spleen MDSC cells at 5.7 mg/kg,iv administrated in presence of compound 5b measured after 28 days (reference value: 38%); type: functional; set-up: scale not given: the % may be the effect or the level left; conditions: time 28 day
How it was run: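 Splenocytes taken from 4T1 fat-pad tumor-bearing BALB/c mice after 28 days of tumor growth with weekly iv dosing. Cells stained with anti-CD11b PE and anti-Gr-1 FITC, and the Gr-1+CD11b+ percentage scored by flow cytometry. Eight mice per treated group, five naive. Mean ± SEM.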

[10] = AUC (0-t) in rat at 8 mg/kg,iv measured upto 24 hrs; type: ADME, organism-based; set-up: dose 8 mg/kg, time < 24 hrs, route iv; conditions: in vivo
How it was run: (§2)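 Single iv dose: rats 2, 4 or 8 mg/kg by intravenous injection; Beagle dogs 1, 2 or 4 mg/kg by intravenous infusion. Plasma concentration–time data were analysed by sex and pooled. Reported parameters: Cmax, Tmax, AUC0−t, AUC0−∞, MRT0−∞, t1/2, CL, Vss, given as mean ± SD.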

[11] = Acute toxicity in Sprague-Dawley rat assessed as maximum tolerated dose at iv administration; type: organism-based; conditions: in vivo
How it was run: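 Acute toxicity after a single intravenous administration. […] In dogs, an approximate lethal dose range was determined.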

[12] = MRT (0 to infinity) in rat at 2 mg/kg,iv measured upto 24 hrs; type: ADME, organism-based; conditions: in vivo
[13] = Stability in rat hepatocyte assessed as compound remaining at 3 uM incubated upto 120 mins; type: ADME, cell-based; conditions: hepatocytes, 2 h
[14] = Cmax in Beagle dog at 4 mg/kg,iv measured upto 24 hrs; type: ADME, organism-based, Canis lupus familiaris; set-up: dose 4 mg/kg, time < 24 hrs, route iv; conditions: in vivo
How it was run: (§3)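 Beagle dogs were given a single iv infusion at 1, 2 or 4 mg/kg. Plasma parent drug and released docetaxel were followed over time. Cmax, Tmax, AUC, MRT, t1/2, CL and Vss were reported by sex and for all dogs combined.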

[15] = Prodrug conversion in mouse tumor implanted with mouse 4T1 cells assessed as Tmax of docetaxel at 4 mg/kg,iv measured upto 72 hrs; type: ADME, organism-based, Neoplasm; conditions: in vivo
[16] = AUC (0-infinity) in male rat at 8 mg/kg,iv measured upto 24 hrs; type: ADME, organism-based; set-up: dose 8 mg/kg, time < 24 hrs, route iv; conditions: in vivo; how it was run: as §2
[17] = AUC (0-t) in mouse plasma implanted with mouse 4T1 cells at 10 mg/kg,iv measured upto 72 hrs; type: ADME, organism-based; set-up: dose 10 mg/kg, time < 72 hrs, route iv
How it was run: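 4T1 tumor-bearing mice (4T1 cells implanted in the mammary fat pad) received a single iv dose of 10 mg/kg. Plasma and tumor tissue were sampled up to 72 h, with n = 6. Levels of parent and of released docetaxel were measured. AUC came from noncompartmental analysis, reported as mean ± SD.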

4T1 [18] = assay: Antitumor activity against mouse 4T1 cells xenografted with BALB/c mouse assessed as inhibition of tumor growth at 5 to 20 mg/kg,iv administrated once per week for 4 weeks; type: functional, organism-based; conditions: dose 5-20 mg/kg
How it was run: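 4T1 cells injected into the mammary fat pad of BALB/c mice; iv saline vehicle or 5, 10 or 20 mg/kg once weekly for 4 weeks; body weight, tumour volume, tumour weight, lung metastatic nodule count and metastasis score recorded; n = 10, mean ± SEM, ANOVA and Student's t test.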

[19] = Cmax in Beagle dog at 1 mg/kg,iv measured upto 24 hrs; type: ADME, organism-based, Canis lupus familiaris; set-up: dose 1 mg/kg, time < 24 hrs, route iv; conditions: in vivo; how it was run: as §3
Cytochrome P450 1A2 = Cytochrome P450 1A2 (Homo sapiens, UniProt P05177); assay: Inhibition of CYP1A2 in human liver microsomes using probe substrate at 0.1 to 100 uM in presence of NADPH; type: ADME, Microsome; conditions: dose 0.1-100 µM
[20] = Clearance in male rat at 4 mg/kg,iv measured upto 24 hrs; type: ADME, organism-based; conditions: in vivo
How it was run: (§4)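 Rats were given a single iv injection at 2, 4 or 8 mg/kg. Plasma parent drug and released docetaxel were followed over time. Cmax, Tmax, AUC, MRT, t1/2, CL and Vss were reported for males, females and all animals combined.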

[21] = Half life in male rat at 8 mg/kg,iv measured upto 24 hrs; type: ADME, organism-based; conditions: in vivo
[22] = Drug concentration in rat brain assessed as docetaxel concentration at 4 mg/kg,iv measured after 24 hrs; type: ADME, organism-based; conditions: in vivo
How it was run: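 Rats received 4 mg/kg iv. Parent drug and released docetaxel were assayed in tissues and plasma from the first sampling at 0.25 h to 24 h. The lower limit of quantitation was 200 ng/g.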

[23] = Tmax in mouse tumor implanted with mouse 4T1 cells at 10 mg/kg,iv measured upto 72 hrs; type: ADME, organism-based, Neoplasm
[24] = Volume of distribution at steady state in male Beagle dog at 2 mg/kg,iv measured upto 24 hrs; type: ADME, organism-based, Canis lupus familiaris; conditions: in vivo, read-out: Vdss
[25] = Cmax in male rat at 2 mg/kg,iv measured upto 24 hrs; type: ADME, organism-based; set-up: time < 24 hrs, dose 2 mg/kg, route iv; conditions: in vivo; how it was run: as §4
[26] = Cmax in female Beagle dog at 2 mg/kg,iv measured upto 24 hrs; type: ADME, organism-based, Canis lupus familiaris; set-up: dose 2 mg/kg, time < 24 hrs, route iv; conditions: in vivo; how it was run: as §3

Cytochrome P450 1A2, sequence (P05177 whole entry): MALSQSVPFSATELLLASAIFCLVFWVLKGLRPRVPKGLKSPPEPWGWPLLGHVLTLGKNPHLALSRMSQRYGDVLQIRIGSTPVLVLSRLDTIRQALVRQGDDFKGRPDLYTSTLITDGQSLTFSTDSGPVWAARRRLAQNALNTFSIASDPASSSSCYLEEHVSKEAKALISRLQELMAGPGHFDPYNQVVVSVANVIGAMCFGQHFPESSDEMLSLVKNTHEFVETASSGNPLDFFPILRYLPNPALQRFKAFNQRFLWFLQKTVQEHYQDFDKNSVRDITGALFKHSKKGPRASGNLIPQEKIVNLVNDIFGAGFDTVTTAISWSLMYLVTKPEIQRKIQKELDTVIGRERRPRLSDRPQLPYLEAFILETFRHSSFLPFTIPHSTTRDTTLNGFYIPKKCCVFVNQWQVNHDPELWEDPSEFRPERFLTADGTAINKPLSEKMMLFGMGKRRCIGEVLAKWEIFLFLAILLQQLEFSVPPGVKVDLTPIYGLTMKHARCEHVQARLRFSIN

For `CC(=O)O[C@@]12CO[C@@H]1C[C@H](O)[C@@]1(C)C(=O)[C@H](O)C3=C(C)[C@@H](OC(=O)[C@H](O)[C@@H](NC(=O)OC(C)(C)C)c4ccccc4)C[C@@](O)([C@@H](OC(=O)c4ccccc4)[C@H]21)C3(C)C` [DOCETAXEL ANHYDROUS], the Activity (4T1 [1]) was “inactive”, the Activity [2] was “Non-Toxic” and the Tmax [3] was 1.8 min. The Activity (4T1 [4]) was “Active”, the Activity (4T1 [5]) was “inactive” and the Activity (4T1 [6]) was “inactive”. The Activity (4T1 [7]) was “Active”, the Drug uptake [8] was 45% and the Activity (4T1 [9]) was 32.1%.
For `CC(=O)O[C@@]12CO[C@@H]1C[C@H](O)[C@@]1(C)C(=O)[C@H](O)C3=C(C)[C@@H](OC(=O)[C@H](OC(=O)CCC(=O)NCCCC[C@H](NC(=O)CC[C@@H](NC(=O)[C@H](C)NC(=O)/C=C/c4ccc(F)cc4Cl)C(N)=O)C(=O)O)[C@@H](NC(=O)OC(C)(C)C)c4ccccc4)C[C@@](O)([C@@H](OC(=O)c4ccccc4)[C@H]21)C3(C)C`, the AUC(0-t) at 24 h [10] was 45800 ng·h/mL, the MTD [11] was 9.4 mg/kg and the MRT inf [12] was 11.3 min. For the same compound, the Stability [13] was “Stable”, the Cmax [14] was 30100 ng/mL and the Tmax [15] was 30 min. The AUC(0-inf) [16] was 52800 ng·h/mL, the AUC(0-t) at 72 h [17] was 3.33 µM·h and the inhibition (4T1 [18]) was “Dose-Dependent Effect”. For the same compound, the Cmax [19] was 3880 ng/mL, the “inhibition (INH)” value (Cytochrome P450 1A2) was “Not Active” and the clearance [20] was 3.28 mL/min/kg. For the same compound, the half-life [21] was 21.4 min, the Drug uptake [22] was “Not Active” and the Tmax [23] was 15 min. For the same compound, the Vd [24] was 0.09 L/kg, the Cmax [25] was 15800 ng/mL and the Cmax [26] was 14700 ng/mL.
